Measurements from paper PMC8290212 (Bioorganic & medicinal chemistry letters, 2019).
Entries after “also recorded” stand apart in the source; their conditions may differ. Like-named read-outs stand apart in the source and are kept apart here. Marks after values point to notes of the source that are not given here.

Assays:
[1] = tested on: Influenza A virus H5N1, Influenza A/Vietnam/1203/2004 × A/PR/8/34 (recombinant H5N1); assay: microbe, parasite or virus in culture; format: cell-based; conditions: H5N1|PR/8, MDCK
[2] = tested on: MDCK cells
[3] = tested on: Influenza A virus H1N1, Influenza A/California/7/2009; format: cell-based
[4] = tested on: A/PR/8/34 strain of influenza A virus (H1N1); format: cell-based
[5] = microsomes; for Mouse Liver Microsomal Stability (% remaining) 0 min: 0 h; for Mouse Liver Microsomal Stability (% remaining) 15 min: 0.25 h; for Mouse Liver Microsomal Stability (% remaining) 30 min: 0.5 h
[6] = in vitro; conditions: dog
[7] = tested on: IFN-β mRNA; assay: RT-PCR analysis of IFN-β mRNA in MDCK cells; format: cell-based; conditions: MDCK infected with A/PR/8/34, MOI 2, 20 μM, 6 h
Method in brief: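 MDCK cells infected with influenza A/PR/8/34 (MOI 2) and incubated with test compound (20 μM) for 6 h, then harvested. IFN-β mRNA detected by RT-PCR, with β-actin mRNA as reference. Poly(I:C)-induced cells were the positive control for IFN-β induction and RT-PCR. Uninfected cells received the same drug treatment and RT-PCR in parallel.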

[8] = tested on: NS1-pYES yeast strain; assay: Yeast-based NS1 assay: reversal of NS1-induced slow-growth phenotype; format: cell-based; conditions: for restoration of yeast growth (reversal of slow growth phenotype): NS1-pYES strain, 50 μM, 22, 42 and 60 h
[9] = in vitro; conditions: human, Caco-2, Efflux Ratio
[10] = tested on: Caco-2 monolayer; conditions: human, Caco-2, 2 h
[11] = Mouse liver microsomal stability

**Q.** What does the source list for `CCOc1cc(-c2c(C#N)c(O)nc3c2c(C)nn3-c2ccc(F)cc2)ccc1O` [Compound 1]?
**A.** EC50 [1]: 28.5 µM; Cytotoxicity towards host MDCK cells [2]: without toxicity; EC50 [3]: single digit micromolar

**Q.** With `Cc1ccc(-n2nc(C)c3c(-c4ccc(O)c(O)c4)c(C#N)c(N)nc32)cc1C` [Compound 4] as the molecule, how does the “dose response in the TCID50 assay” value [4] read?
**A.** Its value is “successfully decreased viral titer with increasing concentration”.

**Q.** And the “Mouse Liver Microsomal Stability (% remaining) 0 min” value [5]?
**A.** Its value is 100 % remaining.

**Q.** What about the “Mouse Liver Microsomal Stability (% remaining) 15 min” value [5] of the same molecule?
**A.** The value was 78 % remaining.

**Q.** And the “Mouse Liver Microsomal Stability (% remaining) 30 min” value [5]?
**A.** Its value is 64 % remaining.

**Q.** And the CC50 [6]?
**A.** Its CC50 is 24.5 µM.

**Q.** And the “restoration of IFN-β mRNA levels in infected cells” value (shortened to “restoration of IFN-β mRNA levels”) [7]?
**A.** The value was “significantly restored IFN-β mRNA levels”.

**Q.** What about the “restoration of yeast growth (reversal of slow growth phenotype)” value (shortened to “restoration of yeast growth”) [8] of the same molecule?
**A.** Its value is “show the same behavior”.

**Q.** And the EC50 [3]?
**A.** Its EC50 is “single digit micromolar”.

**Q.** Which results are given for `Cc1nn(-c2ccc(Cl)cc2)c2nc(N)c(C#N)c(-c3ccc(O)c(O)c3)c12` [Compound 6]?
**A.** efflux ratio at 2 h [9]: 7.78; dose response in the TCID50 assay [4]: successfully decreased viral titer with increasing concentration; Mouse Liver Microsomal Stability (% remaining) 0 min [5]: 100 % remaining; Mouse Liver Microsomal Stability (% remaining) 15 min [5]: 93 % remaining; Mouse Liver Microsomal Stability (% remaining) 30 min [5]: 90 % remaining; CC50 [6]: 24.5 µM; restoration of IFN-β mRNA levels in infected cells [7]: significantly restored IFN-β mRNA levels; restoration of yeast growth (reversal of slow growth phenotype) [8]: show the same behavior

**Q.** Which EC50 [1] does the source give for `COc1cc(-c2c(C#N)c(N)nc3c2c(C)nn3-c2ccc(F)cc2)ccc1O` [Compound 10] here?
**A.** The EC50 was 3.6 µM.

**Q.** And the “dose response in the TCID50 assay” value [4]?
**A.** The value was “successfully decreased viral titer with increasing concentration”.

**Q.** What about the “Mouse Liver Microsomal Stability (% remaining) 0 min” value [5] of the same molecule?
**A.** The value was 100 % remaining.

**Q.** What about the “Mouse Liver Microsomal Stability (% remaining) 15 min” value [5] of the same molecule?
**A.** Its value is 74 % remaining.

**Q.** And the “Mouse Liver Microsomal Stability (% remaining) 30 min” value [5]?
**A.** The value was 60 % remaining.

**Q.** And the CC50 [6]?
**A.** Its CC50 is 24.7 µM.

**Q.** And the “restoration of IFN-β mRNA levels” value [7]?
**A.** The value was “significantly restored IFN-β mRNA levels”.

**Q.** What about the “restoration of yeast growth” value [8] of the same molecule?
**A.** Its value is “show the same behavior”.

**Q.** And the EC50 [3]?
**A.** Its EC50 is “single digit micromolar”.

**Q.** Which efflux ratio at 2 h [9] does the source give for `COc1cc(-c2ccnc3c2c(C)nn3-c2ccc(C(F)(F)F)cc2)ccc1O` [Compound 32] here?
**A.** Its efflux ratio at 2 h is 2.29.

**Q.** And the “dose response in the TCID50 assay” value [4]?
**A.** The value was “successfully decreased viral titer with increasing concentration”.

**Q.** What about the “selectivity index (SI)” value [4] of the same molecule?
**A.** The value was “greater than 100 fold”.

**Q.** And the “viral suppression (TCID50)” value [4]?
**A.** Its value is 3 log units.

**Q.** And the “Efflux Ratio” value [10]?
**A.** Its value is 1.20^b.

**Q.** What about the “Mouse Liver Microsomal Stability (% remaining) 0 min” value [5] of the same molecule?
**A.** Its value is 100 % remaining.

**Q.** What about the “Mouse Liver Microsomal Stability (% remaining) 15 min” value [5] of the same molecule?
**A.** Its value is 66 % remaining.

**Q.** What about the “Mouse Liver Microsomal Stability (% remaining) 30 min” value [5] of the same molecule?
**A.** Its value is 45 % remaining.

**Q.** What about the “Cytotoxicity towards host MDCK cells” value ([2]; dog) of the same molecule?
**A.** The value was “did not affect cell viability at 5, 10, 50 and 100 μM”.

**Q.** What about the CC50 [6] of the same molecule?
**A.** Its CC50 is 19.8 µM.

**Q.** And the “restoration of IFN-β mRNA levels” value [7]?
**A.** The value was “significantly restored IFN-β mRNA levels”.

**Q.** What about the “restoration of IFN-β mRNA levels” value ([7]; listed as C00006) of the same molecule?
**A.** Its value is “Restores IFN-β mRNA levels”.

**Q.** What about the “acute toxicity in yeast assay” value ([8]; 50 μM) of the same molecule?
**A.** Its value is “does not display acute toxicity”.

**Q.** And the “restoration of yeast growth” value [8]?
**A.** Its value is “reversal of the slow growth phenotype; also recorded: reversed”.

**Q.** And the EC50 [3]?
**A.** Its EC50 is “sub-micromolar”.

**Q.** Which results are given for `COc1cc(-c2ccnc3c2c(C)nn3-c2cccc(C(F)(F)F)c2)ccc1O` [Compound 33]?
**A.** Mouse Liver Microsomal Stability (% remaining) 0 min ([11]; 0 min): 100 % remaining; Mouse Liver Microsomal Stability (% remaining) 15 min ([11]; 15 min): 25 % remaining; Mouse Liver Microsomal Stability (% remaining) 30 min ([11]; 30 min): 16 % remaining; CC50 [6]: 24.5 µM; restoration of yeast growth (reversal of slow growth phenotype) [8]: show the same behavior

**Q.** For `COc1cccc(-c2ccnc3c2c(C)nn3-c2ccc(F)cc2)c1` [Compound 37], which “Cytotoxicity towards host MDCK cells” value [2] is on record?
**A.** The value was “exhibited cytotoxicity”.

**Q.** Which EC50 [1] does the source give for `NC(=O)c1ncn([C@@H]2O[C@H](CO)[C@@H](O)[C@H]2O)n1` [Ribavirin, reference compound] here?
**A.** Its EC50 is 32.2 µM.
